# Assay results reported in ChEMBL document CHEMBL5661971 (Cancer Res, 2006).
# pEC50, pKi: −log10 of the molar value. Calls of active or inactive are those of the source. No cut-off for these calls is given here.
# Legend:
# [1] = Inhibition of MEK in human HMEC cells assessed as inhibition of ERK phosphorylation incubated for 60 mins by Western blotting analysis; assay type: cell-based; settings: 1 h
# Outline: (§1)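 Cells exposed for 60 min, then Western blot for phospho-ERK1/2 and total ERK1/2 with infrared imaging. […] DMSO control.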
# HT-29 = experiment: Antiproliferative activity against human HT-29 cells expressing B-Raf V600E mutant assessed as decrease in cell growth incubated for 72 hrs by CellTiter-Glo based luminescence assay; assay type: functional; settings: HT-29, 72 h
# Outline: (§2)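 Cells treated over 1 nmol/L to 20 μmol/L in 0.1% DMSO for 72 h at 37°C, 5% CO₂. Viable cells read by CellTiter-Glo luminescence. EC50 derived from proliferation data.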
# WM35 = experiment: Inhibition of MEK in human WM35 cells assessed as decreased ERK phosphorylation at 2 micromol/L incubated for 60 mins by Western blotting analysis; assay type: cell-based; settings: dose 2.0 µmol/L
# SK-MEL-28 = experiment: Antiproliferative activity against human SK-MEL-28 cells expressing B-Raf V600E mutant assessed as decrease in cell growth incubated for 72 hrs by CellTiter-Glo based luminescence assay; assay type: functional; settings: SK-MEL-28, 72 h; outline: as §2
# Melanocyte [2] = experiment: Inhibition of MEK in normal human Melanocyte cells assessed as decreased ERK phosphorylation at 2 micromol/L incubated for 60 mins by Western blotting analysis; assay type: cell-based; settings: dose 2.0 µmol/L
# COLO 205 = experiment: Antiproliferative activity against human COLO 205 cells expressing B-Raf V600E mutant assessed as decrease in cell growth incubated for 72 hrs by CellTiter-Glo based luminescence assay; assay type: functional; settings: COLO 205, 72 h; outline: as §2
# SK-MEL-2 = experiment: Antiproliferative activity against human SK-MEL-2 cells expressing N-Ras Q61R mutant assessed as decrease in cell growth incubated for 72 hrs by CellTiter-Glo based luminescence assay; assay type: functional; settings: SK-MEL-2, 72 h; outline: as §2
# [3] = Cytotoxicity against human HMEC cells assessed as decrease in cell growth incubated for 72 hrs by CellTiter-Glo based luminescence assay; assay type: toxicity; outline: as §2
# WM-3434 = experiment: Inhibition of MEK in human WM-3434 cells assessed as decreased ERK phosphorylation at 2 micromol/L incubated for 60 mins by Western blotting analysis; assay type: cell-based; settings: dose 2.0 µmol/L
# [4] = Inhibition of MEK in human PrEC cells assessed as inhibition of ERK phosphorylation incubated for 60 mins by Western blotting analysis; assay type: cell-based; settings: 1 h; outline: as §1
# [5] = Antiproliferative activity against human A375P cells expressing B-Raf V600E mutant assessed as decrease in cell growth incubated for 72 hrs by CellTiter-Glo based luminescence assay; assay type: functional; outline: as §2
# HCT-116 = experiment: Antiproliferative activity against human HCT-116 cells expressing K-Ras G13D mutant assessed as decrease in cell growth incubated for 72 hrs by CellTiter-Glo based luminescence assay; assay type: functional; settings: HCT-116, 72 h; outline: as §2
# [6] = Inhibition of MEK in human HT-29 cells expressing B-Raf V600E mutant assessed as inhibition of ERK phosphorylation incubated for 60 mins by Western blotting analysis; assay type: cell-based; settings: HT-29, 1 h; outline: as §1
# Malme-3M = experiment: Antiproliferative activity against human Malme-3M cells expressing B-Raf V600E mutant assessed as decrease in cell growth incubated for 72 hrs by CellTiter-Glo based luminescence assay; assay type: functional; outline: as §2
# HT-1080 = experiment: Antiproliferative activity against human HT-1080 cells expressing N-Ras Q61K mutant assessed as decrease in cell growth incubated for 72 hrs by CellTiter-Glo based luminescence assay; assay type: functional; settings: HT-1080, 72 h; outline: as §2
# [7] = Inhibition of MEK in human SK-MEL-28 cells expressing B-Raf V600E mutant assessed as inhibition of ERK phosphorylation incubated for 60 mins by Western blotting analysis; assay type: cell-based; settings: SK-MEL-28, 1 h; outline: as §1
# [8] = Inhibition of MEK in human Malme-3M cells expressing B-Raf V600E mutant assessed as inhibition of ERK phosphorylation incubated for 60 mins by Western blotting analysis; assay type: cell-based; settings: 1 h; outline: as §1
# [9] = Inhibition of MEK in human SK-MEL-2 cells expressing N-Ras2 Q61R mutant assessed as inhibition of ERK phosphorylation incubated for 60 mins by Western blotting analysis; assay type: cell-based; settings: SK-MEL-2, 1 h; outline: as §1
# [10] = Cytotoxicity against human HFF cells assessed as decrease in cell growth incubated for 72 hrs by CellTiter-Glo based luminescence assay; assay type: toxicity; outline: as §2
# WM-NCI = experiment: Inhibition of MEK in human WM-NCI cells assessed as decreased ERK phosphorylation at 2 micromol/L incubated for 60 mins by Western blotting analysis; assay type: cell-based; settings: dose 2.0 µmol/L
# [11] = Inhibition of MEK in human HFF cells assessed as inhibition of ERK phosphorylation incubated for 60 mins by Western blotting analysis; assay type: cell-based; settings: 1 h; outline: as §1
# [12] = Inhibition of MEK in human A375P cells expressing B-Raf V600E mutant assessed as inhibition of ERK phosphorylation incubated for 60 mins by Western blotting analysis; assay type: cell-based; settings: 1 h; outline: as §1
# [13] = Inhibition of MEK in human COLO 205 cells expressing B-Raf V600E mutant assessed as inhibition of ERK phosphorylation incubated for 60 mins by Western blotting analysis; assay type: cell-based; settings: COLO 205, 1 h; outline: as §1
# [14] = Inhibition of MEK in human HT-1080 cells expressing N-Ras2 Q61K mutant assessed as inhibition of ERK phosphorylation incubated for 60 mins by Western blotting analysis; assay type: cell-based; settings: HT-1080, 1 h; outline: as §1
# [15] = Cytotoxicity against human PrEC cells assessed as decrease in cell growth incubated for 72 hrs by CellTiter-Glo based luminescence assay; assay type: toxicity; outline: as §2
# [16] = Inhibition of MEK in human HCT-116 cells expressing K-Ras2 G13D mutant assessed as inhibition of ERK phosphorylation incubated for 60 mins by Western blotting analysis; assay type: cell-based; settings: HCT-116, 1 h; outline: as §1
# [17] = Toxicity in nude mouse xenografted with human A375P cells assessed as body weight change at 50 mg/kg administered daily for 21 days and then observed an additional 14 days following cessation of treatment; assay type: organism-based; settings: in vivo, 504 h, time 21 day
# Melanocyte [18] = experiment: Induction of cell cycle arrest in normal human Melanocyte cells assessed as accumulation of cells at G1 phase at 10 uM incubated for 24 hrs by flow cytometry analysis; assay type: toxicity, cell-based
# Outline: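 Normal human melanocytes exposed to 1 and 10 μmol/L for 24 h. Cell cycle distribution measured by flow cytometry on a FACScan.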
# A375P = experiment: Anti-tumor activity against human A375P cells xenografted in nude mouse assessed as decreased tumorigenesis at 50 mg/kg administered daily for 21 days and then observed an additional 14 days following cessation of treatment and measured after 55 days; assay type: functional, organism-based; settings: time 21.0 day
# Outline: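 Female nude mice, 8–12 weeks old, injected s.c. with 5×10^6 A375P cells in Matrigel. Treatment began 3 weeks later at tumor volume 150–250 mm³, groups of eight randomized. Daily i.p. dosing for 21 days in 2% N,N-dimethylacetamide/2% Cremophor EL/96% acidified water (pH ~4–5), vehicle controls. Caliper tumor volume twice weekly for 55 days; mean ±SE.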
# [19] = molecular target: RAF proto-oncogene serine/threonine-protein kinase (Homo sapiens, UniProt P04049); experiment: Inhibition of c-Raf (unknown origin) assessed as apparent inhibition constant; settings: read-out: Ki(app)
# Sequence of RAF proto-oncogene serine/threonine-protein kinase (P04049 whole entry): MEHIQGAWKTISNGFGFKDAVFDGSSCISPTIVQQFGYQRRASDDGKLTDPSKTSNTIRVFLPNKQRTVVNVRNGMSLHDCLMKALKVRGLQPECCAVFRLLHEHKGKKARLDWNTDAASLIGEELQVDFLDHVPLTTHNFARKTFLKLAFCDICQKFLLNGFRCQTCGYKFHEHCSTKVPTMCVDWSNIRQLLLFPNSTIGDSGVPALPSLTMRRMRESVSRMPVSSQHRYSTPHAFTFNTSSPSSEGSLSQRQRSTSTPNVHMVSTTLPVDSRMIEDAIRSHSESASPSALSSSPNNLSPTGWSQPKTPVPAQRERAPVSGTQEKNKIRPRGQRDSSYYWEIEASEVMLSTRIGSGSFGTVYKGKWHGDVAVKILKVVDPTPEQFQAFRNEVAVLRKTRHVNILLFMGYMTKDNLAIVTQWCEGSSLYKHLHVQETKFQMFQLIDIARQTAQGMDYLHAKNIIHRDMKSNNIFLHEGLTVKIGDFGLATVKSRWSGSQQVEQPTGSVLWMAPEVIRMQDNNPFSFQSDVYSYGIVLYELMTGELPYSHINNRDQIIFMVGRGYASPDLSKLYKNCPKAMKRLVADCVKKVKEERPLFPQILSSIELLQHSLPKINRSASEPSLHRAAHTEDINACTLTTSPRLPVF
# [20] = In vivo inhibition of ERK phosphorylation in human A375P cells xenografted in nude mouse at 50 mg/kg administered daily for 21 days and then observed an additional 14 days following cessation of treatment relative to control; assay type: functional; settings: 504 h, time 21 day
# [21] = Inhibition of BRAF V599E mutant (unknown origin) assessed as apparent inhibition constant incubated for 25 mins in presence of gamma-[33P]ATP; design: species or system Homo sapiens; settings: read-out: Ki(app)
SMILES,pEC50 (HT-29),pEC50 (SK-MEL-28),pEC50 (COLO 205),pEC50 (SK-MEL-2),EC50 at 72 h [3],pEC50 [5],pEC50 (HCT-116),pEC50 (Malme-3M),pEC50 (HT-1080),EC50 at 72 h [10],EC50 at 72 h [15],also measured
O=C(NOCC1CC1)c1ccc(F)c(F)c1Nc1ccc(I)cc1Cl [CI-1040],6.44,6.66,6.64,6.44,0.58 µM,6.62,5.66,6.36,5.80,4.9 µM,0.49 µM,pEC50 [1]: 7.96; inhibition (WM35): Active; inhibition (Melanocyte [2]): Active; inhibition (WM-3434): Active; pEC50 [4]: 7.41; pEC50 [6]: 7.06; pEC50 [7]: 7.07; pEC50 [8]: 6.28; pEC50 [9]: 6.54; inhibition (WM-NCI): Active; pEC50 [11]: 5.32; pEC50 [12]: 6.68; pEC50 [13]: 7.33; pEC50 [14]: 7.18; pEC50 [16]: 7.21
CN(C)CCOc1ccc(-c2nc(-c3ccncc3)c(-c3ccc4c(c3)CC/C4=N\O)[nH]2)cc1 [SB590885],6.06,6.92,7.00,6.26,9.2 µM,6.43,5.34,6.82,4.89,> 12 µM,> 13 µM,Activity [17]: Toxic; Activity (Melanocyte [18]): Toxic; Activity (A375P): Active; pKi [19]: 8.76; inhibition in vivo at 50 mg/kg [20]: ~50%
CNC(=O)c1cc(Oc2ccc(NC(=O)Nc3ccc(Cl)c(C(F)(F)F)c3)cc2)ccn1 [SORAFENIB],,,,,,,,,,,,pKi [21]: 7.42
